Broadly, the Kd is the equilibrium constant for the complex coming apart. A low value points to a tighter complex.

The structures appear in SMILES notation. Several values for one entry are separate records, joined by “and”; a condition that tells them apart may be missing. Identical values can stand only once.

Assay [1] concerns the target T1, Vβ8.2 NKT TCR (Vα14-Vβ8.2) / CD1d-Ag (Mus musculus, UniProt P11609+Z9CWY5XBV8).
T1 sequence (P11609 22-305 limits assumed): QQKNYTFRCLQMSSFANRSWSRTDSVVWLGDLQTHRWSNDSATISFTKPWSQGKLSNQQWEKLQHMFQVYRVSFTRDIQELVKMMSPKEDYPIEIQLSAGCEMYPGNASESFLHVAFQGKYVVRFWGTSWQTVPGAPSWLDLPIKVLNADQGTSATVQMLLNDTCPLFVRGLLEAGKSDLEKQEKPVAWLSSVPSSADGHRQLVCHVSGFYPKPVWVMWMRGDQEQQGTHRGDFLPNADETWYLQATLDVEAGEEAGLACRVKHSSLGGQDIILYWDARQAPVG
T1 sequence (P01887 21-119): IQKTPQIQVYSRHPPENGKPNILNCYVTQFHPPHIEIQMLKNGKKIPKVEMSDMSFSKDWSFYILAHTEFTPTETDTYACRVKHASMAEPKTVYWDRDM
Briefly: SPR of Vβ8.2 NKT TCR binding to glycolipid-loaded CD1d. As to conditions: for ka / kd: SPR kinetic experiment, 25°C, 1:1 Langmuir model. (In SPR one partner is held on a chip, and binding of the other changes the refractive index at the surface.)

Another assay deals with Vβ7 NKT TCR / CD1d-Ag. In words: SPR of Vβ7 NKT TCR binding to glycolipid-loaded CD1d. The arrangement: species or system mouse. Put shortly: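 Refolded mouse Vα14-Vβ7 NKT TCR flowed over glycolipid-loaded mouse CD1d (baculovirus-expressed, BirA/His-tagged) captured on streptavidin chips; CD1d-endogenous lipid surface subtracted. 25°C, HEPES buffer pH 7.4, 150 mM NaCl, 0.005% P20. Kinetics: 300–500 RU, 0.19–25 μM, 50 μl/min for 60 s, 1:1 Langmuir fit, duplicate. Steady-state: 2000 RU, 0.039–40 μM, 5 μl/min for 90 s, one-site fit.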

Assay [2] concerns spleen NKT cells. Briefly: Intracellular cytokine staining for IFN-γ in spleen NKT cells at 8 hours. It counts as cell-based, C57BL/6 mice. As to conditions: highest dose 100 ng/ml, ICS. Put shortly:
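Splenocytes from C57BL/6 mice (5×10^5/well) were cultured 8 hr with test glycolipid (100, 10, 1 ng/ml), with Golgistop for the final 4 hr. Four replicate wells were pooled per determination. Cells were surface-stained with glycolipid-loaded CD1d tetramer-PE and anti-TCR-β, fixed, permeabilised and stained for intracellular IFN-γ. Mean ± SEM of three experiments, each the mean of duplicate cultures.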

For another assay, the system named is spleen cells. Briefly: Cytometric bead array of 72 hr splenocyte culture supernatants. It counts as cell-based, C57BL/6 mice. The following applies: 72 hr spleen cell cultures, CBA. The gist of the method:
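C57BL/6 splenocytes (5×10^5/well) pulsed with test glycolipid at 100, 10 or 1 ng/ml and cultured overnight. Medium was then replaced without further glycolipid, and supernatants were harvested at 72 hr. Mean ± SEM of three independent experiments (IL-10: two), each the mean of duplicate cultures.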

In assay [3] the test system is spleen NKT cells. In words: CFSE proliferation assay of spleen NKT cells. The following applies: 72 hr, 100, 10 and 1 ng/ml. It counts as cell-based, C57BL/6 mice.
The next assay relates to NKT cells. Briefly: In vivo stimulation of NKT cells, serum cytokines by cytometric bead array. The arrangement: species or system mice. The following applies: 1 μg i.p. The gist of the method:
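Mice received 1 μg test glycolipid i.p. in 200 μL PBS. Serum was collected at 2 and 24 hr, and IFN-γ and IL-4 were quantified by cytometric bead array. Ratio taken as serum IFN-γ at 24 hr over IL-4 at 2 hr. Results combine three independent experiments, 10 mice per group.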

Where [4] appears, read: Vβ7 TCR, SPR kinetic experiment, 25°C, 1:1 Langmuir model.

With `CCCCCCCCCCCCCCCCCCCCCCCCCC(=O)N[C@@H](CC[C@H]1O[C@H](CO)[C@H](O)[C@H](O)[C@H]1O)[C@H](O)[C@H](O)CCCCCCCCCCCCCC` [α-C-GalCer], the Kd in assay [1] (KD(eq), Vβ8.2 TCR, steady-state affinity determined in separate experiment) is ~2000 nM and 2000 nM. In addition, in assay [1] (Vβ8.2 NKT TCR), the “NKT TCR affinity relative to CD1d-α-GalCer interaction (fold lower)” value is “approximately 10 fold”. Besides, in assay [1] (Vβ8.2 TCR), the ka was 225000 M⁻¹ s⁻¹ and 225000 ± 41000 M⁻¹ s⁻¹; the kd is 0.29 s⁻¹ and 0.29 ± 0.02 s⁻¹. Besides, in the assay on Vβ7 NKT TCR / CD1d-Ag (Vβ7 NKT TCR), the “NKT TCR affinity relative to CD1d-α-GalCer interaction (fold lower)” value is listed as “approximately 10 fold”. For the same molecule, the “IFN-γ+ NKT cells” value with spleen NKT cells [2] is ~ 12%. Further, the “cytokine amounts, fold lower compared to α-GalCer” value with spleen cells is 2–5 fold. For the same molecule, the “NKT cell proliferation (in words)” value in the assay on spleen NKT cells [3] was “little difference in the proliferative response”. Moreover, the “ratio of peak IFN-γ response (24 hours) to peak IL-4 response (2 hours)” value in the assay with NKT cells (serum) is reported as “Th1-like bias”. Besides, in the assay with NKT cells (serum at 2 and 24 hr), the “serum IFN-γ production in vivo compared to α-GalCer” value is on record as “lower amounts” and the “serum IL-4 production in vivo compared to α-GalCer” value is “lower amounts”.
Consider `CCCCCCCCCCCCCCCCCCCCCCCCCC(=O)N[C@@H](CO[C@H]1O[C@H](CO)[C@H](O)[C@H](O)[C@H]1O)[C@H](O)[C@H](O)CCCCCCCCCCCCCC` [α-GalCer, α-galactosylceramide, reference compound], for which, in assay [1] (Vβ8.2 TCR), the ka was 162000 M⁻¹ s⁻¹ and 162000 ± 9500 M⁻¹ s⁻¹; the kd is 0.02 s^−1 and 0.02 ± 4.5×10^−4 s^−1. Further, the affinity in assay [1] (affinity (KD(eq)), Vβ8.2 NKT TCR, response at equilibrium), expressed as Kd, was 300 nM. In the assay with Vβ7 NKT TCR / CD1d-Ag (setting [4]), the ka is 231000 ± 31500 M⁻¹ s⁻¹ and the kd was 0.09 ± 0.003 s⁻¹. For the same molecule, the “IFN-γ+ NKT cells” value in the assay on spleen NKT cells [2] is recorded as “approximately 25%”.

Values taken from publication PMC3710193 (Journal of immunology (Baltimore, Md. : 1950), 2011).
